RGS4 pot – potentiators or activators of RGS4. B-score at 10 µM. 0.92% of 310,000 active. HEK293 M3R/inducible RGS4, carbachol calcium flux Fluo4; stronger effect = lower value. AID 463111;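 active = B-score of the integrated calcium signal more than 4 SD below the library mean, with starting fluorescence not abnormally high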;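 also: negative B-score means reduced calcium response which marks RGS4 activation or potentiation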
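System – HEK293 FlpIn-TREx cells, stable M3R, doxycycline-inducible RGS4 · Reagent – ECmax carbachol challenge · Times – compound preincubation 20 min at room temperature before agonist · Technique – Fluo4 fluorescence kinetic imaging of calcium · Measure – B score of integrated Fluo4 ratio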
RGS4 inh – inhibitors of human RGS4; P49798; HEK293 M3R/RGS4 inducible, Fluo-4 calcium flux; stronger effect = higher value; triggered by carbachol at its EC20; B-score at 10 µM; 0.45% of 310,000 active; AID 463165;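 active = B-score, a plate-corrected calcium signal, over three deviations above library mean, with baseline fluorescence within five deviations of library mean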;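 also: RGS4 expression induced by doxycycline in cells with stable M3 receptor; B-score is computed from the integrated fluorescence ratio over baseline after carbachol; higher B-score means a larger calcium signal and so more RGS4 inhibition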
Target sequence (P49798 whole entry, looked up): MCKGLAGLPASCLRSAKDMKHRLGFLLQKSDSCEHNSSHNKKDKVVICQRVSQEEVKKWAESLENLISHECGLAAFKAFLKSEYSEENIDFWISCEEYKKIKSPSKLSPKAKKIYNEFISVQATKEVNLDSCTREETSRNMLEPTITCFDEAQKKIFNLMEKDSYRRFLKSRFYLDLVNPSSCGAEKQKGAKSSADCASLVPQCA
MrgX1 agonist – human MrgX1 receptor agonism, primary screen. Q96LB2. MrgX1-HEK293 cells, Fluo-4 calcium fluorescence, agonist mode; stronger effect = higher value. B-score at 10 µM. 0.44% of 310,000 active;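 active = calcium response B-score plate-corrected fluorescence ratio at least 3 library SD, with starting fluorescence B-score inside 5 SD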
Target sequence (Q96LB2 whole entry, looked up): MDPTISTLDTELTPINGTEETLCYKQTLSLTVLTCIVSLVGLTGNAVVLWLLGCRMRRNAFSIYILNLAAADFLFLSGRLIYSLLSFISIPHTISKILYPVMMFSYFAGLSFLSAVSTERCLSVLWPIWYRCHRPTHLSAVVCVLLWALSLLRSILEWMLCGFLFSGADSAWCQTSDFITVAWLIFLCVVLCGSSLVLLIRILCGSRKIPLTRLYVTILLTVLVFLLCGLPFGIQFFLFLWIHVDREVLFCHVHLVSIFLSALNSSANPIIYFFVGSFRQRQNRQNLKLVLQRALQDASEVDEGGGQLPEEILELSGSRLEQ
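Assay system: stable human MrgX1 HEK293 cell line. Quantity: 15,000 cells per well. Schedule: cells plated overnight, dye loaded 0.5 h 37 °C, 0.5 h room temperature. Detection: Fluo-4 NW calcium-flux fluorescence, kinetic read. Read-out basis: peak-minus-minimum fluorescence over baseline, converted to B scores. Control set: positive and negative control wells on each plate.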
MrgX1 allo act – human MrgX1 positive allosteric modulation, primary screen | 0.63% of 310,000 active | MrgX1-HEK293, Fluo-4 calcium flux, FDSS; stronger effect = higher value | Q96LB2 | B-score at 10 µM;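 active = plate-corrected calcium response at least 3 library SD above typical, normal starting fluorescence, not activating the receptor alone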;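 also: compound read alongside a low EC10 to EC30 dose of BAM8-22 agonist; peak minus trough fluorescence over baseline measured at the second addition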
MrgX1 antagonist – blocks BAM8-22 activation of human MrgX1 receptor; 1.3% of 310,000 active; MRGX1-HEK293 calcium flux, Fluo-4, BAM8-22 antagonism; stronger effect = lower value; B-score at 10 µM; Q96LB2;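 active = calcium-response B-score plate-corrected more than 3 library SD below zero, starting fluorescence within 5 deviations, no agonist response on first addition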;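 also: peak minus trough fluorescence over baseline after final BAM8-22 challenge near maximal dose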
Hep lipid drop – hepatic lipid droplet formation modulation; AML12 mouse hepatocytes, oleate lipid droplets, BODIPY imaging; inhibition, % at 6.5 µM; 0.4% of 240,000 active;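 active = lipid droplet intensity inhibited by at least 50%, with more than 500 cells counted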
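Technique: fluorescence imaging, 20x objective, two fields per well / Assay system: AML12 hepatocytes (mouse) / Measure: % inhibition of lipid droplet signal / Doses: 6.5 µM single-point dosing / Incubation: overnight exposure / Reagent: 100 µM oleic acid challenge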
RGS4 activ val – RGS4 activation, validation assay; shares compounds with RGS4 pot; HEK293 M3R/RGS4 inducible, carbachol calcium flux Fluo4; inhibition, % at 10 µM; 89% of 1,100 active; AID 602282;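 active = inhibition above 3 SD of the buffer control wells, cut at about 41% in these data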;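 also: signal is the integrated peak-minus-minimum Fluo4 fluorescence over baseline ratio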
M3R Ca counter – activity in cells without induced RGS4 expression; HEK293 M3R non-induced RGS4, Fluo4 calcium flux; after carbachol challenge at its EC90; AID 602283; inhibition, % at 10 µM; 82% of 1,100 active; shares compounds with RGS4 pot;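 active = inhibition exceeding 3 SD of buffer-only control wells, cut at about 26% in these data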;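 also: percent drop in integrated peak-minus-baseline over baseline Fluo4 ratio after carbachol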
Active calls of the source: *; i = inactive; · = no result given. Rows were chosen to be rich in hits. Some 3.8% of all compounds tested hit in one or more screens of this group.

SMILES | RGS4 pot | RGS4 inh | MrgX1 agonist | MrgX1 allo act | MrgX1 antagonist | Hep lipid drop | RGS4 activ val | M3R Ca counter
S=c1[nH]nc(-c2ccccc2Cl)n1/N=C/C=C/c1ccco1 | -8.2* | i | i | i | i | 29 | 94* | 89*
Cc1sc2cc3c(c(C(=O)c4ccccc4)[n+]2c1C)-c1cccc2cccc-3c12 | -14* | i | i | i | i | -47 | 92* | 91*
O=C(CNCCC1=CCCCC1)Nc1ccc(N2CCCCCC2)cc1 | -10* | i | i | i | i | · | 94* | 92*
Cn1c(-c2ccc3c(c2)OCO3)cnc1NCc1cccc(Cl)c1 | -8.9* | i | i | i | i | · | 86* | 44*
O=C(/C=C/c1ccc(OCc2cccc(Cl)c2)cc1)N1CCOCC1 | i | i | i | i | i | 8 | · | ·
COc1ccc(N2CCN(c3ncnc4scc(-c5ccc(C)cc5)c34)CC2)cc1 | -7.9* | i | i | i | i | -35 | 0 | 0
Cc1c(Br)c([N+](=O)[O-])nn1CC(=O)Nc1c(C)n(C)n(-c2ccccc2)c1=O | i | i | i | i | i | -1 | · | ·
COc1ccc2nc3c(cc2c1)c(NC(=O)c1cccs1)nn3CC(C)C | -8.5* | i | i | i | i | -46 | 86* | 61*
CNC(=S)N/N=C1\C(=O)c2cccc3cccc1c23 | -7.8* | i | i | i | i | · | 0 | 0
O=C1c2cccc3c([N+](=O)[O-])ccc(c23)C(=O)N1CCc1ccccn1 | i | i | i | i | i | -5 | · | ·
COCCn1c(SCC(=O)NC2CCCC2)nnc1C(C)C | i | i | i | i | i | 8 | · | ·
O=C(CSc1nnc(CNC(=O)c2c(F)cccc2Cl)o1)NCc1ccccc1 | i | i | i | i | i | 15 | · | ·
CC(C)(C)C(O)(CC#CCN1CCCC1)c1ccccc1 (stereo not drawn) | -9.4* | i | i | i | i | 6 | 76* | 31*
Cc1ccc(N2C(=O)[C@@H]3C(C(=O)CCN4C(=O)c5ccccc5C4=O)=NN[C@@H]3C2=O)cc1 | i | i | i | i | i | 2 | · | ·
OCCN(CC#CCC(O)(c1ccccc1)C1CCCC1)CCO (stereo not drawn) | i | i | i | i | i | 9 | · | ·
CC(NS(=O)(=O)c1ccccc1)C(c1cccs1)N1CCOCC1 (stereo not drawn) | i | i | i | i | i | -5 | · | ·
COc1ccccc1NC(=O)CS(=O)(=O)c1cn(CC(=O)N2CCCC2)c2ccccc12 | i | i | i | i | i | -5 | · | ·
CC(=O)Nc1cccc(NC(=O)CCNC(=O)c2ccc(Cl)cc2)c1 | i | i | i | i | i | -1 | · | ·
CC(O)CN(C)CC/C=C1/c2ccccc2CSc2ccccc21 (stereo not drawn) | -7.9* | i | i | i | i | -44 | 73* | 84*
COc1cc(C(=O)NCC(=O)NC(C)CCc2ccccc2)cc(OC)c1OC (stereo not drawn) | i | i | i | i | i | 4 | · | ·
O=C(Nc1ccccc1O)c1ccc2c(c1)C(=O)N(N1C(=O)c3ccccc3C1=O)C2=O | i | i | i | i | i | 4 | · | ·
Nc1cc(=O)[nH]c(SCC(=O)Nc2ccc(Oc3ccccc3)cc2)n1 | -10* | i | i | i | i | 34 | 0 | 0
CCOC(=O)c1c(NC(C)=O)sc2c(OCC(O)CNC(C)(C)C)c(Br)ccc12 (stereo not drawn) | -10* | i | i | i | i | -4 | 94* | 94*
COc1ccc2c(C(=O)c3ccc(Cl)cc3)n(CCCC(N)=O)[n+]([O-])c2c1 | i | i | i | i | i | · | · | ·
CCn1ccnc1CNC(=O)c1ccc2oc(C(C)C)nc2c1 | -8.2* | i | i | i | i | -14 | 82* | 47*
SMILES | RGS4 pot | RGS4 inh | MrgX1 agonist | MrgX1 allo act | MrgX1 antagonist | Hep lipid drop | RGS4 activ val | M3R Ca counter
O=C(Nc1ccccc1)Nc1cc(Cl)cc(Cl)c1 | -8.3* | i | i | i | i | 11 | 62* | 84*
CN(C)c1ccc([C@@H]2[C@@H]([N+](=O)[O-])[C@H]3C=Cc4ccccc4N3[C@H]2C(=O)c2ccc(Cl)cc2)cc1 | · | · | i | i | i | -16 | · | ·
CCOC(=O)c1ccc(CNCc2ccccc2)cc1 | -12* | i | i | i | i | -12 | 87* | 29*
Cc1ccc(Nc2nc(Cl)nc(NC(C)(C)C)n2)cc1 | -8.2* | i | i | i | i | 6 | 71* | 39*
O=C(CN1CCCC1)N1c2ccccc2C=Cc2ccccc21 | -10* | i | i | i | i | 7 | 82* | 41*
O=C1Nc2ccc(Br)cc2C1=C1CCCCC1 | -8.7* | i | i | i | i | -27 | 36* | 0
COc1ccc(C2NC(=O)NC(O)(C(F)(F)F)C2C(=O)c2ccc(F)cc2)cc1 (stereo not drawn) | -8.8* | i | i | i | i | 11 | 92* | 83*
COc1cccc(C(=O)NC(=S)Nc2ccc(N3CCCC3)cc2)c1 | i | i | i | i | i | · | · | ·
OCCN1CCN(c2cc(C(F)(F)F)nc3c(F)cccc23)CC1 | i | i | i | i | i | 24 | · | ·
O=C(c1ccc2c(c1)OCO2)C1CCCN(Cc2c(F)ccc(F)c2F)C1 (stereo not drawn) | -7.9* | i | i | i | i | -2 | 92* | 58*
Cc1cc(C)cc(N(C(=O)Cc2cccs2)C(C(=O)NC2CCCCC2)c2ccccn2)c1 (stereo not drawn) | i | i | i | i | i | · | · | ·
Cn1c(SCC(=O)Nc2ccc3[nH]c(=O)[nH]c3c2)nnc1-c1ccccc1 | i | i | i | i | i | -4 | · | ·
Cc1c(C(=O)Nc2ccc(Cl)cc2)c2ccccn2c1C(=O)c1ccccc1 | i | i | i | i | i | · | · | ·
CC1CCCN1CC#CC(O)(c1ccccc1)c1ccccc1 (stereo not drawn) | -7.9* | i | i | i | i | -10 | 90* | 92*

Screening results as filed in PubChem BioAssay.
